Results from publication PMC11319731 (Nature Communications, 2024).

Tests used:
[1] = tested on: PD-L2, B7H3 (CD276), B7H4, Vista; test: Western blot of other PD-L1 family proteins in HCT116; format: cell-based; conditions: 5μM Arg6-MPHP, HCT116, WB
PD-L1 in HCT116 cells = PD-L1 in HCT116 cells (Homo sapiens, UniProt Q9NZQ7); test: Immunofluorescence; format: cell-based; conditions: HCT116, incubation for 10 h, LSCM
Method in brief: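 HCT116 colon cancer cells were exposed to test peptide carrying an N-terminal Arg6 cell-penetrating hexamer, or to an Arg6-tagged random-sequence control peptide. PD-L1 was labelled with red dye and HSC70 or LAMP2 with green dye, and cells were imaged by laser scanning confocal microscopy (10 h incubation stated for the HSC70 pairing). Intensity profiles were plotted along a line, with colocalization given as Pearson's R.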

Sequence of PD-L1 in HCT116 cells (Q9NZQ7 19-290): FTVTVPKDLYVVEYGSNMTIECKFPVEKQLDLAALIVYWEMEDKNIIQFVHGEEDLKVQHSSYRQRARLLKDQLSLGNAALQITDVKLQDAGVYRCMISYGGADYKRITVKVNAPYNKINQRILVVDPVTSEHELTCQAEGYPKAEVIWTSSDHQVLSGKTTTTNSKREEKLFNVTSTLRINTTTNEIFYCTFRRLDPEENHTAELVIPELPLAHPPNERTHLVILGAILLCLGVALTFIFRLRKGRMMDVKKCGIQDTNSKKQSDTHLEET

colocalization of PD-L1 and HSC70 (PD-L1 in HCT116 cells): conspicuous colocalization
Compound: C[C@H](O)[C@@H](NC(=O)[C@H]1CCCN1C(=O)[C@@H](CCCCN)NC(=O)[C@@H](CO)NC(=O)[C@@H](Cc1ccc(O)cc1)NC(=O)[C@@H](CC(N)=O)NC(=O)CCOCCOCCOCCNC(=O)[C@H](CCC(N)=O)NC(=O)[C@H](CCCNC(=N)N)NC(=O)[C@H](Cc1ccccc1)NC(=O)[C@H](CCC(=O)O)NC(=O)[C@H](CCCCN)NC(=O)[C@H](CS)NC(=O)[C@H](CCCNC(=N)N)NC(=O)[C@H](CCCNC(=N)N)NC(=O)[C@H](CCCNC(=N)N)NC(=O)[C@H](CCCNC(=N)N)NC(=O)[C@H](CCCNC(=N)N)NC(=O)[C@@H](N)CCCNC(=N)N)C(=O)N[C@H](CC(=O)O)C(=O)N[C@H](CCCNC(=N)N)C(=O)N[C@H](CCC(N)=O)C(=O)N[C@H](Cc1ccc(O)cc1)C(=O)N[C@H](Cc1c[nH]cn1)C(=O)N[C@H](Cc1ccccc1)C(=O)O [Arg6-MPHP]
impact on other PD-L1 family proteins (PD-L2, B7H3 (CD276), B7H4, Vista) [1]: negligible
